Reference: ChEMBL document CHEMBL5715950, “Characterization of molecular and cellular functions of the cyclin-dependent kinase CDK9 using a novel specific inhibitor” (Br J Pharmacol, 2014)
Activity calls are given as the source filed them. The rule behind the calls is not given here.

Columns and labels:
[1] = molecular target: CDK6/cyclin D3 (Homo sapiens, UniProt Q00534); test: Inhibition of CDK6/Cyclin D3 (unknown origin) using ULight MBP peptide as substrate in presence of ATP incubated for 1 hr by FRET based LANCE Ultra KinaSelect screen assay; type: protein-complex assay
CDK6/cyclin D3, sequence (P30281 whole entry): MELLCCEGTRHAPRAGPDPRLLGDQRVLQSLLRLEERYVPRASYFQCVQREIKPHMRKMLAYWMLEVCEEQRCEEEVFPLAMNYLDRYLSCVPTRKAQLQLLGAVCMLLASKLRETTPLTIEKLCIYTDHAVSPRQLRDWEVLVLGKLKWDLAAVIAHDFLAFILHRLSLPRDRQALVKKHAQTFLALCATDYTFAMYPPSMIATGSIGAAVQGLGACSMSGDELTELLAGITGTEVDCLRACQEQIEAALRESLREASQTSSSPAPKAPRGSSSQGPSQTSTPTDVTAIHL
CDK6/cyclin D3, sequence (Q00534 whole entry): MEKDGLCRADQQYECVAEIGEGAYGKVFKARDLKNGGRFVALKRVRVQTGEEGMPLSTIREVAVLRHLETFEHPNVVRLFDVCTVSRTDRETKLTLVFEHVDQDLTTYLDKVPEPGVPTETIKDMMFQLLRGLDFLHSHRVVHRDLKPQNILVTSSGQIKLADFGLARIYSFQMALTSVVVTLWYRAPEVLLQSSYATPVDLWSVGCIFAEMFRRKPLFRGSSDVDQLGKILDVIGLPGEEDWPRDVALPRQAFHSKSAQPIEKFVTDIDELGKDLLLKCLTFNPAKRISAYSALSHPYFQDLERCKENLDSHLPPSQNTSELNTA
Method in brief: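 Time-resolved FRET kinase assay with purified CDK-cyclin pairs. ULight MBP peptide substrate was 50 nM final. Buffer was 50 mM HEPES-KOH pH 7.5, 10 mM MgCl2, 1 mM EGTA and 2 mM DTT, with ATP at each kinase's KM (CDK2-cyclin A 3 μM). Reactions ran 1 h at room temperature, then 2 nM Eu-labelled anti-phospho antibody was added for detection. IC50 given as mean ± SD.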

[2] = molecular target: CDK7/Cyclin H/MNAT1 (Homo sapiens, UniProt P50613); test: Inhibition of CDK7/Cyclin H/MAT1 (unknown origin) using ULight MBP peptide as substrate in presence of ATP incubated for 1 hr by FRET based LANCE Ultra KinaSelect screen assay; type: protein-complex assay
CDK7/Cyclin H/MNAT1, sequence (P51946 whole entry): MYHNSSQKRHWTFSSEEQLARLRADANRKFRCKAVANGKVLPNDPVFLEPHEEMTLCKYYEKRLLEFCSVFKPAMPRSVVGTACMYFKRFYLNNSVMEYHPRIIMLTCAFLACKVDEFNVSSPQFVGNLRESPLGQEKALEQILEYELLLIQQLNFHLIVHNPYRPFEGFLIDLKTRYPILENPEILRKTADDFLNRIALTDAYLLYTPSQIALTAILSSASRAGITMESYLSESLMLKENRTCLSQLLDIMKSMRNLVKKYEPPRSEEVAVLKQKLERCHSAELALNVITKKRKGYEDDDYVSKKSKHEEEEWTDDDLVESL
CDK7/Cyclin H/MNAT1, sequence (P50613 whole entry): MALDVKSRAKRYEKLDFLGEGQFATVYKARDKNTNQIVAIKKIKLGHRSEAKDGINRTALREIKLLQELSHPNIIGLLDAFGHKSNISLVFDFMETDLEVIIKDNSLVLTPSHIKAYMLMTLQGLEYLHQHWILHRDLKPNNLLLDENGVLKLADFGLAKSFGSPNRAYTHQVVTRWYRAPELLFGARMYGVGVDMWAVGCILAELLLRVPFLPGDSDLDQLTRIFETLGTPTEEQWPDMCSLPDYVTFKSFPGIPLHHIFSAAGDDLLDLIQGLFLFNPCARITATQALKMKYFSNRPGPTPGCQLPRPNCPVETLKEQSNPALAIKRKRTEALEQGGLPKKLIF
CDK7/Cyclin H/MNAT1, sequence (P51948 whole entry, further chain): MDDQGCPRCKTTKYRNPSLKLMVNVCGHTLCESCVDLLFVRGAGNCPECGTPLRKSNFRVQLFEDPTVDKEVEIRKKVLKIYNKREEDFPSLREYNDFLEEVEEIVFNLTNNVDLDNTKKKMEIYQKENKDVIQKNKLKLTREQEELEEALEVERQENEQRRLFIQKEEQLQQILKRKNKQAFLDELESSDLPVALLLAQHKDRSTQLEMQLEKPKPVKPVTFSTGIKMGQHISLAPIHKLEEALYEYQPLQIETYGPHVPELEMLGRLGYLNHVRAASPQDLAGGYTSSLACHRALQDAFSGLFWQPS

[3] = molecular target: T1, Glycogen synthase kinase-3 alpha (Homo sapiens, UniProt P49840); test: Inhibition of GSK3A (unknown origin) assessed as residual activity at 10 uM incubated for 120 mins in presence of 33P-ATP by radiometric kinase assay relative to control
Target sequence in this assay (P49840 2-483 limits assumed): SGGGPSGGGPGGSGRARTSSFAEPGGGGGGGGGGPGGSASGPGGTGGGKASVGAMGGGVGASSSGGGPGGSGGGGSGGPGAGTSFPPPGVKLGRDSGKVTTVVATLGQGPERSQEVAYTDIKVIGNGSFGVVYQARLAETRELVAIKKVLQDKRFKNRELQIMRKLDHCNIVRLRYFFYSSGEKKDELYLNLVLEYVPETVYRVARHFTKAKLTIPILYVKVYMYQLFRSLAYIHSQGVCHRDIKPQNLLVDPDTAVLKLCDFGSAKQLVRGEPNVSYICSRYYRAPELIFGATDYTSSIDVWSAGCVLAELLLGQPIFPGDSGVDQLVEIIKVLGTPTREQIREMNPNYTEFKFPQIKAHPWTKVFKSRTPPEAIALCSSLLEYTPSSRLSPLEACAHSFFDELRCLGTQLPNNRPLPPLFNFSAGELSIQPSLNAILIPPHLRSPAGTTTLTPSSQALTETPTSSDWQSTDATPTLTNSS

[4] = molecular target: T1, Glycogen synthase kinase-3 alpha; test: Inhibition of GSK3A (unknown origin) incubated for 120 mins in presence of 33P-ATP by radiometric kinase assay
Target sequence in this assay (P49840 whole entry): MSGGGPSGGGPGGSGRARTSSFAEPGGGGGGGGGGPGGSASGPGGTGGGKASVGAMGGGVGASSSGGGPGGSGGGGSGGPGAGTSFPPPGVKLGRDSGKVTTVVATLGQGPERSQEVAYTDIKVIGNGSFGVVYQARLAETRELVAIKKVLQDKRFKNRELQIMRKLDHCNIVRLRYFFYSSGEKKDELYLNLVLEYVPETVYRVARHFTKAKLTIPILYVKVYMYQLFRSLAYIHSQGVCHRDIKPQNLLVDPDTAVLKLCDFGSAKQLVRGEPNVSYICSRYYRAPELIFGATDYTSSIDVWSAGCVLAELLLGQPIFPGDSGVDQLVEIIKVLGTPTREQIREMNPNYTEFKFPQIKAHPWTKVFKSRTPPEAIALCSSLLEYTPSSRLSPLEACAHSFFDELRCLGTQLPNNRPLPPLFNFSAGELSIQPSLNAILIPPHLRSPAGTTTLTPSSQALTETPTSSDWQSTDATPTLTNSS

[5] = molecular target: Tyrosine-protein kinase ABL2 (Homo sapiens, UniProt P42684); test: Inhibition of ABL2 (unknown origin) incubated for 120 mins in presence of 33P-ATP by radiometric kinase assay
Tyrosine-protein kinase ABL2, sequence (P42684 whole entry): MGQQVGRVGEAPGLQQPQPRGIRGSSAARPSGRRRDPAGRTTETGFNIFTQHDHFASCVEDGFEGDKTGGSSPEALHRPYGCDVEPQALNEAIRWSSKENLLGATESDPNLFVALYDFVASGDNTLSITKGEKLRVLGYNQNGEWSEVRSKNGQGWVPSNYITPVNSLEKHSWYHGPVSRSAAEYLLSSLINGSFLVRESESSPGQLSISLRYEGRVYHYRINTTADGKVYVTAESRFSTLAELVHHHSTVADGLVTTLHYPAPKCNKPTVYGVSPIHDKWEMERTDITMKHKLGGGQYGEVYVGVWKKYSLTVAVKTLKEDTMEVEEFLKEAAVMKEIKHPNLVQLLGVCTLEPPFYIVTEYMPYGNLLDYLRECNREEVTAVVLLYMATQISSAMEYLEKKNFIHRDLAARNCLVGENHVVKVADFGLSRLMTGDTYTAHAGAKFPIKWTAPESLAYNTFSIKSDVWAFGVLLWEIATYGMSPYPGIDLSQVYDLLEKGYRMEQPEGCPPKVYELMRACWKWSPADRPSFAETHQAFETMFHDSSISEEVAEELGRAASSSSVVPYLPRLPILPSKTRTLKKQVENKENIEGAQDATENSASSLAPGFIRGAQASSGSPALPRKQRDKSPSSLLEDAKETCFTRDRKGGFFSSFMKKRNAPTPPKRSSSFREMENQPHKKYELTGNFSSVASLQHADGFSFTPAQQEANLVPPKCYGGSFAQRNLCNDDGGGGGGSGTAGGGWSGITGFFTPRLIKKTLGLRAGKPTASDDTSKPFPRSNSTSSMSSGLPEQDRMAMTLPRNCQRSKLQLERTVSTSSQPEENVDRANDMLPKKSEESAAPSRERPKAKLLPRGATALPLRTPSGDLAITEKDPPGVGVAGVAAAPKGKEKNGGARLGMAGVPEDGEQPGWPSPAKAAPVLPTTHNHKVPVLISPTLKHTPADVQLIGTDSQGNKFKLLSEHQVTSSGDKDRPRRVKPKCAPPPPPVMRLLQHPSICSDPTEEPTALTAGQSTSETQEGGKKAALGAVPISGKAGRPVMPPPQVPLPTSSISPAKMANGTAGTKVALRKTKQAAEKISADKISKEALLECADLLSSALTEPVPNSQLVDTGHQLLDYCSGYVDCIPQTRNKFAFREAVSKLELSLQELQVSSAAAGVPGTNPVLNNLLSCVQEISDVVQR
Method in brief: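 Radiometric panel assay, 10-dose mode: serial dilutions from […], in duplicate, at 1 μM ATP. Incubated 120 min at room temperature, then spotted on P81 paper, acid-washed and counted. Values are means.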

[6] = molecular target: Cyclin-dependent kinase 9 (Homo sapiens) (UniProt P50750); test: Inhibition of CDK9 in human HeLa cells assessed as downregulation of Serine 5 phosphorylation at 10 uM incubated for 60 mins by Western blotting analysis; type: cell-based
Cyclin-dependent kinase 9 (Homo sapiens), sequence (P50750 whole entry, the tested form may be a part): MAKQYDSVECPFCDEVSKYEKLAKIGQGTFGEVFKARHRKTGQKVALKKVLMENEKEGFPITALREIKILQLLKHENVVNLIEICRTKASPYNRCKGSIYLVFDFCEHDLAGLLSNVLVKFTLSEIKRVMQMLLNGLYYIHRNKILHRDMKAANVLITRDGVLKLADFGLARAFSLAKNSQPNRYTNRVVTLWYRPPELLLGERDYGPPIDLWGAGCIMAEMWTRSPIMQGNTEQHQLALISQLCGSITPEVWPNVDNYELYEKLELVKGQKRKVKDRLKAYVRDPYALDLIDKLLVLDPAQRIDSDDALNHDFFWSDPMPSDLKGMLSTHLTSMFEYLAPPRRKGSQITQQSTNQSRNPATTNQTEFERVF

[7] = test system: A549; test: Induction of apoptosis in human A549 cells at 10 uM incubated for 24 hrs by Annexin V-FITC/PI staining based flow cytometric analysis; type: functional, cell-based
Method in brief: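 Cells grown at 37°C, 5% CO2 (A549, HeLa, MCF7 in DMEM high glucose; HCT116 in McCoy's 5A; THP1 and primary AML M4 apheresis blasts in RPMI1640), exposed to inhibitor or DMSO for 24 h. Apoptotic fraction by flow cytometry after annexin V-fluorescein/propidium iodide double staining. Means ± SD of three biological replicates; AML blasts from one patient, three technical replicates. Student's t-test versus DMSO/untreated.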

[8] = molecular target: Cyclin-dependent kinase 9 (Homo sapiens) (UniProt P50750); test: Inhibition of CDK9 in human A549 cells assessed as downregulation of PLK2 mRNA expression at 2 to 6 uM incubated for 90 mins by RT-qPCR analysis relative to control; type: cell-based; settings: dose 2-6 µM
[9] = test system: HeLa; test: Inhibition of RNA synthesis in human HeLa cells stably transfected with luciferase reporter gene at 10 uM incubated for 30 mins followed by doxycycline addition and measured after 60 mins by RT-qPCR analysis relative to control; type: functional; settings: 1.5 h, time 90 min
Method in brief: (§1)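 Stably transfected HeLa cells carrying a tetracycline-inducible luciferase reporter: inhibitor or DMSO for 30 min, then 1 μg/mL doxycycline for 60 min. De novo reporter transcripts measured by RT-qPCR.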

[10] = test system: HeLa; test: Inhibition of RNA synthesis in human HeLa cells stably transfected with luciferase reporter gene at 0.04 to 2 uM incubated for 30 mins followed by doxycycline addition and measured after 60 mins by RT-qPCR analysis; type: functional, cell-based; settings: dose 0.04-2 µM, time 90.0 min; method in brief: as §1
[11] = molecular target: Cyclin-dependent kinase 9 (Homo sapiens) (UniProt P50750); test: Inhibition of CDK9 in human HeLa cells assessed as upregulation of RNAPII expression at 10 uM incubated for 1 hr by chromatin immunoprecipitation assay; type: cell-based
[12] = molecular target: Cyclin-dependent kinase 9 (Homo sapiens) (UniProt P50750); test: Inhibition of CDK9 in human HeLa cells assessed as upregulation of serine 5 phosphorylation at 10 uM incubated for 1 hr by chromatin immunoprecipitation assay; type: cell-based
[13] = test system: A549; test: Transcription level in human A549 cells nuclear extract fused with Gal4-VP16 at 10 uM in presence of ATP by phosphorimaging analysis relative to control

Question: What does the source list for `COc1ccccc1-c1cc(Nc2cccc(NS(C)(=O)=O)c2)ncn1`?
Answer: IC50 [1]: > 10 µM; IC50 [2]: > 10 µM; Activity [3]: 9.5%; IC50 [4]: 1.46 µM; IC50 [5]: 3.64 µM; inhibition [6]: inactive; Activity [7]: Active; inhibition [8]: 50%; inhibition at 10 µM [9]: 80%; inhibition [10]: Active; inhibition [11]: Active; inhibition [12]: Active; level, % of control at 10 µM [13]: 20%
